The results in this text go back to ChEMBL document CHEMBL1148739, “Microwave-assisted ring opening of epoxides: a general route to the synthesis of 1-aminopropan-2-ols with anti malaria parasite activities” (J Med Chem, 2007).

Calls of active or inactive are those of the source. No cut-off for these calls is given here.

Experiment [1] deals with Plasmodium falciparum. The experiment is described as follows: Antimalarial activity against Plasmodium falciparum FCR3 after 72 hrs. Format: functional, organism-based. Conditions: FCR3, 72 h. An outline of the steps: (§1)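 P. falciparum in continuous culture in 5% O+ erythrocytes, RPMI-1640 with 25 mM HEPES, 0.5% albumax, 2 mM L-glutamine, gentamicin; 37 °C, 5% CO2/5% O2/90% N2; sorbitol-synchronized. Ring stages seeded at 0.05% parasitemia, 1.5% hematocrit; 72 h with threefold serial dilutions from 100 µM. HRPII accumulation after freeze-thaw lysis read as percent of untreated controls; duplicates; IC50 from 72 h HRPII production.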

Experiment [2] has as its system Plasmodium falciparum. The experiment is described as follows: Antimalarial activity against Plasmodium falciparum 3D7 after 72 hrs. Format: functional, organism-based. The conditions noted are these: 3D7, 72 h. An outline of the steps: as §1
For experiment [3], the target named is T1, Aquaglyceroporin (Plasmodium falciparum) (UniProt Q8II36).
T1 sequence (whole entry): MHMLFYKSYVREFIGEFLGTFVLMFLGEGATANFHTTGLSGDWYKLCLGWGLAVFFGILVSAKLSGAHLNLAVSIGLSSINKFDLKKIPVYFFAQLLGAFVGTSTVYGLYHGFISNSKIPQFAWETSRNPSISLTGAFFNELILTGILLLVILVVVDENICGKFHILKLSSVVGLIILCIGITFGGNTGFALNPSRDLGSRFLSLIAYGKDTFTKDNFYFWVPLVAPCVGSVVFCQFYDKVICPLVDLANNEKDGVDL
Put plainly: Inhibition of Plasmodium falciparum AQP expressed in BY4742-deltafpsl cells at 100 uM after 48 hrs. In kind it is cell-based. An outline of the steps: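 BY4742Δfps1 yeast expressing PfAQP grown in 20 mM MES-buffered (pH 5.5) minimal YNB with 3% glucose, 0.1% proline, with or without 50 mM methylamine hydrochloride; compound at 100 µM, untreated cells as controls.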

The next experiment has as its system MONO-MAC-6. Put plainly: Effect on cell viability in human MONO-MAC-6 cells at 100 uM after 24 hrs. Format: functional, cell-based. An outline of the steps:
(§2)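 Cell lines kept at 37 °C in RPMI 1640 with L-glutamine and 10% fetal calf serum under 5% humidified CO2. Cell suspension (25 cells/µL) exposed to 100 µM compound for 24 h (one cell cycle) at 37 °C. Viability by Trypan Blue dye uptake; duplicates.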

Another experiment deals with Jurkat. The experiment is described as follows: Effect on cell viability in human Jurkat lymphoblastoid cells at 100 uM after 24 hrs. Format: functional, cell-based. An outline of the steps: as §2
A further experiment concerns NALM-6. The experiment is described as follows: Effect on cell viability in human NALM6 cells at 100 uM after 24 hrs. Format: functional, cell-based. An outline of the steps: as §2

As for `CCN(CC)CC(O)COCc1ccccc1` (stereo not drawn), inhibition with Plasmodium falciparum [1] was half-maximal at 28.1 µM (IC50).
Still for that read-out and setting: under `OC(COCc1ccccc1)CN1CCCC1` (stereo not drawn) stands 20.2 µM.
Take `O[C@H](CNC1CCCC1)COCc1ccccc1`: the IC50 was 4.6 µM in the experiment on Plasmodium falciparum [1] and 3.9 µM in the experiment with Plasmodium falciparum [2].
On the same counts, the results for `CN(Cc1ccccc1)CC(O)CNCc1ccccc1` (stereo not drawn) are 41.6 µM and 15.4 µM.
Turning to `CN(Cc1ccccc1)CC(O)COCc1ccccc1` (stereo not drawn), the IC50 in the experiment on Plasmodium falciparum [1] turned out to be 2 µM; in the experiment on Plasmodium falciparum [2], 47 µM. For the same compound, the outcome in experiment [3] was inactive.
In the experiment on Plasmodium falciparum [1], `OC(CNCC1CCCO1)COCc1ccccc1` (stereo not drawn) displayed an IC50 of 7.7 µM.
On the same count and under the same terms, under `C=CCNCC(O)CCl` (stereo not drawn) stands 23.8 µM.
In the case of `CCN1CCCC1CNCC(O)COCc1ccccc1` (stereo not drawn), the IC50 amounted to 15.8 µM in the experiment with Plasmodium falciparum [1] and 32.5 µM in the experiment with Plasmodium falciparum [2].
`CC(C)(C)NCC(O)COCc1ccccc1` (stereo not drawn) registered an IC50 in the experiment on Plasmodium falciparum [1] of 12.7 µM.
Consider `OC(CCl)CN1CCNCC1` (stereo not drawn), for which the result in the experiment with MONO-MAC-6, in the experiment on Jurkat and in the experiment with NALM-6 was inactive. Moreover, the IC50 in the experiment on Plasmodium falciparum [1] stood at 38.5 µM; with Plasmodium falciparum [2] it was 66 µM.
For the compound `CN(Cc1ccccc1)CC(O)CCl` (stereo not drawn), the outcome in the experiment on MONO-MAC-6, in the experiment with Jurkat and with NALM-6 was inactive. Moreover, the IC50 with Plasmodium falciparum [1] came to 31 µM; in the experiment on Plasmodium falciparum [2] it was 15.6 µM.
`OC(CNCC1CC1)COCc1ccccc1` (stereo not drawn) yielded an IC50 with Plasmodium falciparum [1] of 8.4 µM. Further, in experiment [3], the outcome was inactive.
`CN(Cc1ccccc1)CC(O)CN(C)Cc1ccccc1`: the values for the IC50 in the experiment on Plasmodium falciparum [1] and with Plasmodium falciparum [2] were 43.9 µM and 43.5 µM, respectively.
Compound `OC(CNCCc1cccs1)COCc1ccccc1` (stereo not drawn) had an IC50 in the experiment with Plasmodium falciparum [1] of 1.2 µM.
Same read-out and setting: in the case of `OC(CNCc1ccco1)COCc1ccccc1` (stereo not drawn) it was 3.4 µM; in that of `OC(CNc1ccccn1)COCc1ccccc1` (stereo not drawn), 31.1 µM.
Same read-out and setting: under `OC(CNC1CCC1)COCc1ccccc1` (stereo not drawn) stands 15.2 µM; under `OC(COCc1ccccc1)CN1CCNCC1` (stereo not drawn), 12.5 µM.
With `OC(CNC1CCCC1)COCc1ccccc1` (stereo not drawn), the IC50 with Plasmodium falciparum [1] turned out to be 10.3 µM; in the experiment on Plasmodium falciparum [2] it was 15.1 µM.
Regarding `CN(Cc1ccccc1)CC(O)CSCc1ccccc1` (stereo not drawn), the result with MONO-MAC-6, in the experiment with Jurkat and with NALM-6 was inactive. Further, the IC50 is 16.3 µM with Plasmodium falciparum [1] and 9.3 µM with Plasmodium falciparum [2].
Take `OC(CNCc1cccs1)COCc1ccccc1` (stereo not drawn): the result (in the experiment with MONO-MAC-6; in experiment [3]; in the experiment with Jurkat; with NALM-6) was inactive. The IC50 with Plasmodium falciparum [1] was found to be 5.8 µM; in the experiment with Plasmodium falciparum [2], 9.7 µM.
As for `O[C@@H](CNC1CCCC1)COCc1ccccc1`, the IC50 with Plasmodium falciparum [1] came to 5.9 µM; in the experiment on Plasmodium falciparum [2], 5.1 µM.
For `CCN(Cc1ccccc1)CC(O)COCc1ccccc1` (stereo not drawn), the IC50 in the experiment on Plasmodium falciparum [1] was determined as 0.7 µM. Also, in experiment [3], the outcome was inactive.
`CCN(Cc1ccccc1)CC(O)CN(C)Cc1ccccc1` (stereo not drawn): the outcome (with MONO-MAC-6; in experiment [3]; in the experiment with Jurkat; in the experiment with NALM-6) was inactive. Also, the IC50 in the experiment on Plasmodium falciparum [1] turned out to be 7.7 µM; in the experiment with Plasmodium falciparum [2], 3.7 µM.
In the experiment on Plasmodium falciparum [1], `OC(CNCc1ccccc1)COCc1ccccc1` (stereo not drawn) yielded an IC50 of 12.5 µM. The outcome in experiment [3] was inactive.
